Screens from PubChem.
A selection: hits, their analogues and other compounds. The true share with any hit is near 1.3%.
TbHK1 inh: T. brucei hexokinase 1 inhibition | hit rate 0.11% among 220,000 | inhibition, % at 10 µM | recombinant TbHK1, G6PDH-coupled NADH A340;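 active means inhibition of 50% or more in the single-dose primary screen; inactive means inhibition below 50%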
PfG6PD inh: PfG6PD (Plasmodium falciparum) enzyme inhibition | PfGluPho enzyme, NADPH resazurin-diaphorase fluorescence | inhibition, % at 20 µM | hit rate 0.78% among 350,000;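 active means inhibition reaching at least a set limit at 20 µM in the primary screen, cut at about 59% in these data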
HKDC1 inh: blocks human hexokinase HKDC1 activity | hit rate 0.16% among 340,000 | inhibition, % at 20 µM | Q2TB90 | AID 493160 | recombinant HKDC1, G6PDH/diaphorase resazurin coupled fluorescence;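 active means inhibition above about 35% when tested at 20 µM, limit read from the data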
Target sequence (Q2TB90 whole entry, looked up): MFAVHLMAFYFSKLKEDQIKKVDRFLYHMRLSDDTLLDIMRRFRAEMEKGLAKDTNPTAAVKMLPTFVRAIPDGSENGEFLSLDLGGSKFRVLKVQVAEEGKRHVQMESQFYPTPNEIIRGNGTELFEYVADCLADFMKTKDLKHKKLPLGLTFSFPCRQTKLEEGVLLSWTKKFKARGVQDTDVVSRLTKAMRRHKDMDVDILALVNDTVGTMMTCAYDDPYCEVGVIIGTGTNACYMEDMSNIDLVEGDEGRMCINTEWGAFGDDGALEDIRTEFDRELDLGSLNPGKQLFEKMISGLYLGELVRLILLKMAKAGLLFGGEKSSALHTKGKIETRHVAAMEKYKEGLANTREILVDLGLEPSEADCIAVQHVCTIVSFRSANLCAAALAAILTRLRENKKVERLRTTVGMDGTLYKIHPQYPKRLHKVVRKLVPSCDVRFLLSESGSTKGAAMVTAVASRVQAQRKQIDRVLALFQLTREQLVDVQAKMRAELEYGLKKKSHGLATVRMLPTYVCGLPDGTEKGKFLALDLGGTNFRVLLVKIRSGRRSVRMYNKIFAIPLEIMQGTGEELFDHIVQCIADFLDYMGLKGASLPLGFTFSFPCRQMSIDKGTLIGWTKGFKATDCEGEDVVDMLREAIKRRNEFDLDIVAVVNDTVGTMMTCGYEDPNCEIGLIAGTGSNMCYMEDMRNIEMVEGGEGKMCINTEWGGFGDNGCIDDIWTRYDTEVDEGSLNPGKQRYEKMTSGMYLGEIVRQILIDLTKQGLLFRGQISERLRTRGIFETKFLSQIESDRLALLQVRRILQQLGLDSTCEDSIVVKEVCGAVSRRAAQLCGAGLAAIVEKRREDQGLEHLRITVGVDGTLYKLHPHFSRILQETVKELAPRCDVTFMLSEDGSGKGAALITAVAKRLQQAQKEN
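test system = in-house recombinant HK5 (HKDC1) enzyme | amount = HKDC1 at 5 µg/mL | control set = DMSO-enzyme wells negative, buffer-substituted wells positive | compound = one dose of 20 µM, 1% DMSO | schedule = reaction time 90 min, room temperature, protected from light | technique = resorufin fluorescence at 613 nm | reagent = glucose with 1 mM ATP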
Diaphorase inh: counter-screen for diaphorase-based assays: diaphorase inhibitors and chemical oxidizers; AID 1217; inhibition, % at 20 µM; hit rate 0.69% among 190,000; diaphorase resazurin-to-resorufin fluorescence, NADH, 16 min; bacterial (C. kluyveri) enzyme, not human;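 active means primary screen inhibition at 20 µM above a set limit, cut at about 50% in these data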
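Test system: bacterial diaphorase enzyme (C. kluyveri); Quantity: 0.14 U/mL diaphorase, enzyme working solution; Times: reaction incubation of 16 min at room temperature; Measured by: fluorescence of resorufin formed from resazurin, Ex 544/Em 590 nm; Benchmarks: positive control minus NADH, DMSO neutral control.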
G6PDH counter: counter-screen for G6PDH assay hits: L. mesenteroides G6PDH inhibition. Purified L. mesenteroides G6PDH, diaphorase/resazurin coupled fluorescence, 45 min. hit rate 0.12% among 200,000. inhibition, % at 5 µM. AID 1020; in the data active means inhibition above about 50%
PfGluPho conf: PfG6PD inhibition, single-dose confirmed; hit rate 34% among 2,400; shares compounds with PfG6PD inh; inhibition, % at 20 µM; recombinant PfGluPho, NADPH-diaphorase-resazurin fluorescence;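 active means inhibition of at least 50% at 20 µM in any single replicate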
Diaph ctr 10uM: counter-screen for P. falciparum G6PD inhibitors: diaphorase inhibitors, oxidizers | shares compounds with PfG6PD inh | diaphorase-coupled resazurin reduction, fluorescence, NADPH 10 uM | inhibition, % at 20 µM | hit rate 39% among 820 | AID 504862;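 active means average inhibition reaching 50% or more with the compound at 20 µM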;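 further: resorufin red fluorescence formed as diaphorase reduces resazurin using NADPH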
Diaphorase 30uM: inhibits diaphorase or oxidizes, flagging false PfG6PD hits | shares compounds with PfG6PD inh | Diaphorase/resazurin coupled assay, resorufin fluorescence, 30 uM NADPH | inhibition, % at 20 µM | hit rate 29% among 820;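 active means inhibition averaging 50% or more, tested at 20 µM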
A number is an active result; 0 = inactive; - = no result given.

SMILES	TbHK1 inh	PfG6PD inh	HKDC1 inh	Diaphorase inh	G6PDH counter	PfGluPho conf	others
COc1cc(/C=C2\SC(c3ccc(C)cc3)=NC2=O)cc(OC)c1OC	0	0	0	0	0	-
COc1cc(NC(=O)c2cc(-c3cccs3)on2)cc(OC)c1OC	0	0	0	0	0	-
O=C(Nc1ccc(N2CCCC2)c(Cl)c1)c1ccc2c(c1)OCCO2	0	67	0	-	-	0
CCn1c(SCc2nc3ccccc3[nH]2)nnc1-c1cccnc1	0	0	0	0	0	-
O=[N+]([O-])c1cccc(CSC2=NCCN2S(=O)(=O)c2ccccc2)c1	-	72	0	-	-	0
CC(C)CC(=O)Nc1c2c(nn1-c1cccc(Cl)c1)CS(=O)C2 (centres undefined)	-	0	0	-	-	-
O=C1NC(=O)C(Cc2ccc(Cl)cc2)(c2ccccc2)N1 (centres undefined)	-	67.8	0	-	-	0
CCC(COC)Oc1cc(NCc2ccccc2)c2ncn(C(C)C)c2c1 (centres undefined)	-	82.8	0	-	-	0
C=CC(C)n1c(Br)nc2c1c(=O)[nH]c(=O)n2C (centres undefined)	0	0	0	0	0	-
C=CCn1c(SCC(=O)NC(=O)NCc2ccco2)nc2sc(C)c(C)c2c1=O	0	0	0	0	0	-
Cc1ccc(S(=O)(=O)CCC(=O)OCC(=O)N2c3ccccc3CC2C)cc1 (centres undefined)	-	0	0	-	-	-
COc1cccc(NC(=O)C(OC(=O)c2ccccc2NS(=O)(=O)c2cccs2)c2ccccc2)c1 (centres undefined)	0	75	0	0	0	0
Fc1ccc(COc2ccccc2C(=S)N2CCCC2)cc1	0	70	0	0	0	0
[O-]/[N+](=C\c1ccco1)c1ccc(Cl)cc1	-	89	0	-	-	62	Diaph ctr 10uM=0;Diaphorase 30uM=0
CCOc1cc(/C=C/C(=O)OCC(=O)NC2CCS(=O)(=O)C2)ccc1OCc1ccccc1 (centres undefined)	0	0	0	0	0	-
CCn1c(SCC(=O)Nc2cccc(NC(C)=O)c2)nnc1-c1ccco1	-	0	0	-	-	-
O=C(CN1CCN(c2ccc(O)cc2)CC1)N1CCc2ccccc21	-	62.7	0	-	-	0
NS(=O)(=O)c1ccc(Nc2nc(-c3ccc(O)cc3)cs2)cc1	0	70	0	0	0	0
COc1cccc(C(=O)Nc2sc(C(C)C)cc2C(N)=O)c1OC	0	98	0	-	-	0
O=C(O)CN1C(=O)C2C3CC(C2C1=O)C1C(c2ccc(Cl)cc2)c2sc(=O)[nH]c2SC31 (centres undefined)	0	0	0	0	0	-
CCOC(=O)C(C)On1c(-c2ccc(Cl)cc2)nc2ccc([N+](=O)[O-])cc21 (centres undefined)	0	76	0	0	0	0
CCOc1ccc(OCC)c(NC(=O)C2CCN(c3ncccn3)CC2)c1	0	0	0	0	0	-
Cc1cc(-n2c(C)cc(C(=O)COc3cccnc3[N+](=O)[O-])c2C)no1	-	0	0	-	-	-
O=C(Nc1ccc(N2CCOCC2)c(Cl)c1)c1ccc(Cl)cc1	0	100	0	0	0	61	Diaph ctr 10uM=51;Diaphorase 30uM=0
COc1cccc(NC(=O)c2cnn(-c3ccccc3)c2C)c1	-	63	0	-	-	0
SMILES	TbHK1 inh	PfG6PD inh	HKDC1 inh	Diaphorase inh	G6PDH counter	PfGluPho conf	others
CCc1cc2c(=O)n(-c3ccccc3)c(SCC(N)=O)nc2s1	-	0	0	-	-	-
Cc1ccc(-c2c(C(=O)N/N=C/c3sccc3C)nnn2-c2nonc2N)cc1	-	87.6	0	-	-	0
CCCCCCn1c(=O)c(F)cn(Cc2ccc(OC)c([N+](=O)[O-])c2)c1=O	0	0	0	0	0	-
COc1cc(-c2ccc(NC(C)=O)c(OC)c2)ccc1NC(C)=O	0	0	0	-	-	-
COc1ccccc1/C=N/NC(=O)c1nnn(-c2nonc2N)c1-c1cccs1	-	92.8	0	-	-	55.3	Diaph ctr 10uM=84.9;Diaphorase 30uM=66.5
CCOC(=O)c1c(N)sn(-c2ccccc2C)c1=S	0	73	0	0	0	0
CCOC(=O)c1c(NC(=O)C(Sc2ccccc2)c2ccccc2)sc(C(N)=O)c1C (centres undefined)	0	61	0	0	0	0
NC(=O)c1nsc(C(=O)N(c2ccccc2)C(C(=O)NCC2CCCO2)c2ccc3ncccc3c2)c1N (centres undefined)	-	0	0	-	-	-
C/C(=N\O)C1CC(CC(=O)O)C1(C)C (centres undefined)	0	0	0	-	-	-
C=CCn1c(SCc2cccc3ccccc23)nnc1-c1cccnc1	0	0	0	0	0	-
CCOC(=O)c1ccc(-n2c(C)ccc2C)cc1	0	0	0	0	0	-
CN(C)S(=O)(=O)N1CCC(CO)(CCc2ccccc2)CC1	0	0	0	0	0	-
Cc1cccc(NC(=O)C2Cc3ccccc3CN2C(=O)OCc2ccccc2)c1C (centres undefined)	0	0	0	0	0	-
Cc1nnc(N/N=C\c2ccc(-c3ccccc3[N+](=O)[O-])o2)n1N	0	82	0	0	0	0
